Bioassay records (PubChem)
Most compounds without a hit are left out; they make up all but 0.99% or so of the library.
FN deposit inh: fibronectin deposition inhibition. AID 743247. inhibition, % at 12.6 µM. AH1F fibroblasts, Alexa488-fibronectin deposition fluorescence, overnight. 0.086% of 350,000 active;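 active means mean inhibition across replicates of 30% or more, regardless of how many single replicates reach that level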;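 further: positive control wells lacked labelled fibronectin entirely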
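Assay system: AH1F fibroblasts / Quantity: 10000 cells per well / Medium: DMEM plus 2% serum, read in PBS / Reagent: labelled fibronectin 24 nM / Dosing: single dose, pinned / Times: 1 h cell attachment, overnight exposure to compound and label / Signal: fluorescence, ex 485 nm, em 525 nm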
NPR1 activator: GC-A (human) enzyme activation. activation, % at 10 µM. P16066. HEK293 GC-A cells, cGMP TR-FRET, EC30 ANP; 0% at EC30 ANP, 100% saturating ANP. 0.14% of 370,000 active; in the data active means activation above about 40%
CASP6 VEID inh: inhibitors of human caspase-6; purified caspase-6, Z-VEID-R110 cleavage fluorescence; inhibition, % at 12.5 µM; 0.53% of 350,000 active; AID 686996;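 active means mean inhibition across replicates at least about 35%, with every replicate also reaching that limit, limit read from the data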;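 further: 0% = median of neutral control wells and 100% = no fluorescence left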
CaV13 ICDI inh: Primary screen for inhibitors of IQ motif and Ca2+-dependent inactivation inhibitor domain binding in CACNA1D, Förster resonance energy transfer in living cells, …; HEK cells, CFP/YFP FRET ICDI-IQ, plate reader, 10 min; percent FRET-ratio fall versus neutral wells; inhibition, % at 12.3 µM; 0.098% of 340,000 active; AID 743397;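 active means mean replicate inhibition of at least 30% and at least 1% of replicates passing that level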;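 further: 0% = median of the neutral control wells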
NPR2 activator: GC-B (human) receptor activation; activation, % at 10 µM; HEK293-GC-B cells, CNP EC30, cGMP TR-FRET; 0% at EC30 CNP, 100% saturating CNP; 0.11% of 370,000 active;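 active means activation at 10 µM reaching about 35% in either raw or pattern-adjusted values, limit read from the data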
NSD2 HMT inh: NSD2 (human) methyltransferase inhibition; 0.54% of 310,000 active; inhibition, % at 12.5 µM; NSD2 peptide methylation, AlphaScreen, 120 min; O96028; in the data active means inhibition above about 50%
Target sequence (O96028 whole entry, looked up): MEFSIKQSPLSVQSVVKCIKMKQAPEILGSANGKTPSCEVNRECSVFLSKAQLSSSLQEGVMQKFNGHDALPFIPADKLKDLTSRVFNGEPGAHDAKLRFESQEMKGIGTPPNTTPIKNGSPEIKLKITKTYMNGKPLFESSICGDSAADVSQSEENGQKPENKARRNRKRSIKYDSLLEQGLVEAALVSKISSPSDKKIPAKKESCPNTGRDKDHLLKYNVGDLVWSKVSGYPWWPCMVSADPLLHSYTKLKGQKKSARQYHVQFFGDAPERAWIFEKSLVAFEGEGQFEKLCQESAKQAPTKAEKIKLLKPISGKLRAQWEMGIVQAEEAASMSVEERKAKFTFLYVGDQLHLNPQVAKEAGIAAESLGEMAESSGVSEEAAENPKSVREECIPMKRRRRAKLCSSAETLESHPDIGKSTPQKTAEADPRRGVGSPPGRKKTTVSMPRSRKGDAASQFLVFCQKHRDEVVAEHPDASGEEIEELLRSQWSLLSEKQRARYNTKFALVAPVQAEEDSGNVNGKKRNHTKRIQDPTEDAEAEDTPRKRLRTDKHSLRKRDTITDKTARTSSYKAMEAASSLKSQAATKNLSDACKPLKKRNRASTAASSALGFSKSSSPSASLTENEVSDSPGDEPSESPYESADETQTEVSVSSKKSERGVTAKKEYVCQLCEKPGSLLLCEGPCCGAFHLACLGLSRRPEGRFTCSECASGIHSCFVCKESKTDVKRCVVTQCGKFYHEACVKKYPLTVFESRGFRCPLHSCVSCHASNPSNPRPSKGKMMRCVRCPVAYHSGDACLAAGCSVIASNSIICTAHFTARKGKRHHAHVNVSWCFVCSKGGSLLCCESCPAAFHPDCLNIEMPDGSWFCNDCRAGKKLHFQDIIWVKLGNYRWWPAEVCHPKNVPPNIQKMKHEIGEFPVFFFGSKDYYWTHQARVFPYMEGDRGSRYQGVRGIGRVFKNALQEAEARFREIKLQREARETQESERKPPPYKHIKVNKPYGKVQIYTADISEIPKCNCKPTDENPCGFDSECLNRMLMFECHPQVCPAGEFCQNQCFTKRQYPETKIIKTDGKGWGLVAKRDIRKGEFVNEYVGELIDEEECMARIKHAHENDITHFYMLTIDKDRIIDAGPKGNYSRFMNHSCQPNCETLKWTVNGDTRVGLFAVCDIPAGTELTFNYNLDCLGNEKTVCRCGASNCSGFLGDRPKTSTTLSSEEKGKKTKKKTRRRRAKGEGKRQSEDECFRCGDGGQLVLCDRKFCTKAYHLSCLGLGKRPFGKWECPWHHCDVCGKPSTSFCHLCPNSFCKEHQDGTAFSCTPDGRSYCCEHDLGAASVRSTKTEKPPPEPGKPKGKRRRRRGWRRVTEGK
Alpha artifact: interferes with AlphaScreen signal, flagging NSD2 false positives; shares compounds with NSD2 HMT inh; AlphaScreen artifact counterscreen, preloaded methylated H4 peptide; AC35, µM (doses to about 10 µM), inactives show top-dose activity change, negative = signal loss; 9.4% of 1,500 active; call rule not given here
Numbers without * were called inactive; / = not tested or not shown.

SMILES | FN deposit inh | NPR1 activator | CASP6 VEID inh | CaV13 ICDI inh | NPR2 activator | NSD2 HMT inh | Alpha artifact
CC(=O)NC1=C(N2CC2C)C(=O)C(NC(C)=O)=C(N2CC2C)C1=O (centres undefined) | -7.2 | -8.6 | 37.7* | -5.8 | -5.3 | 114.6* | -3.7%
CCOC(=O)[C@@H]1[C@@H]2NC(=S)N(C)[C@@]1(C)Oc1ccccc12 | / | / | 1.1 | / | / | / | /
CCCC(=O)NC1=C(N2CC2)C(=O)C(NC(=O)CCC)=C(N2CC2)C1=O | 5.6 | -7.1 | 21.3 | -6.6 | -5.5 | 92.1* | -1.2%
Nc1c(C(=O)NC2CCCC2)c2nc3ccccc3nc2n1CC1CCCO1 (centres undefined) | 0.8 | 0.5 | / | -2.7 | -3.8 | 81.7* | 26.6%
O=C(Cc1ccccn1)N1CCCCN2[C@H](CO)[C@@H](c3ccc(C#Cc4ccccc4)cc3)[C@@H]2C1 | / | / | -1.3 | / | / | / | /
Cc1ccc(N2C(=O)NC(=O)/C(=C\c3ccoc3)C2=O)cc1 | -13.4 | 11.4 | 30.2 | -6.3 | 9.5 | 25.6 | /
COc1ccc(N2C(=O)NC(=O)/C(=C/c3cccc(OC(=O)c4cccs4)c3)C2=O)cc1Cl | -4.9 | -8.9 | 5.2 | -1.8 | -8.0 | 40.2 | /
CN1/C(=C\C=C2C(=O)NC(=O)NC2=O)C(C)(C)c2ccccc21 | -10.0 | -0.8 | -8.0 | -6.2 | 0.0 | 37.8 | /
CC(=O)N(C)C1=Nc2ccc(Cl)cc2C(c2ccccc2)=[N+]([O-])C1 | 3.0 | 0.1 | -4.2 | -2.5 | 0.3 | 54.4* | -1.7%
COCCCn1c(N)c(C(=O)OCCOC)c2nc3ccccc3nc21 | / | -0.7 | / | / | 1.3 | 72.6* | -2.9%
COC(=O)[C@@H]1[C@@H](CO)[C@@H]2Cn3c(ccc(/C=C/c4ccccc4)c3=O)[C@H]1N2C(=O)C1CC1 | / | / | 0.2 | / | / | / | /
CN1CCN(c2ccc(Cl)cc2N)CC1 | 5.4 | 2.2 | -11.8 | 2.9 | 3.9 | 7.2 | /
Cc1cc(/C=C2\C(=O)NC(=O)N(Cc3ccccc3Cl)C2=O)c(C)n1-c1ccc(C(=O)O)cc1 | 1.4 | 0.1 | 47.8* | -17.9 | -3.5 | 58.0* | -8.3%
CN1CCN(c2ccc(N)cc2Cl)CC1 | 10.4 | 3.0 | -42.4 | -1.4 | 1.3 | 77.0* | -14.4%
Cc1ccc(N2C(=O)NC(=O)/C(=C/c3ccc(OC(=O)c4cccs4)cc3)C2=O)cc1 | 0.8 | -5.4 | / | -5.3 | -4.9 | 127.4* | -4.1%
COC(=O)[C@H]1[C@H](CO)[C@H]2Cn3c(ccc(-c4ccccc4F)c3=O)[C@@H]1N2Cc1ccncc1 | / | / | -2.4 | / | / | / | /
COc1ccc(CC2C(=O)N(c3ccccc3)C(=O)N(c3ccccc3)C2=O)c(OC)c1 | -1.1 | -2.6 | / | -4.1 | -1.8 | -2.0 | /
CCC(=NCCCN(CC)CC)c1c(O)n(C2CCCCC2)c(=O)[nH]c1=O | 15.5 | 6.3 | / | -4.1 | -6.9 | 51.4* | -7.0%
Nc1c(C(=O)NCC2CCCO2)c2nc3ccccc3nc2n1Cc1ccco1 (centres undefined) | 3.5 | 19.2 | 3.5 | -3.7 | 9.8 | -9.0 | /
COC1C(O)C(C)OC(OC2C(Oc3cccc4c(O)c5c(=O)oc6ccc(C)c7c(=O)oc(c34)c5c67)OC(C)C(O)C2O)C1O (centres undefined) | 2.5 | 6.9 | 6.3 | -7.1 | 2.1 | 66.1* | -12.2%
COCCCNC(=O)c1c(NC(=O)c2ccco2)n(Cc2ccccc2)c2nc3ccccc3nc12 | / | 4.8 | / | / | 4.6 | 105.6* | 1.9%
O=C(Cc1cccnc1)N1CCCCN2[C@H](CO)[C@@H](c3ccc(C#CC4CC4)cc3)[C@H]2C1 | / | / | -1.1 | / | / | / | /
Cc1cc(/C=C2\C(=O)NC(=O)N(Cc3ccccc3)C2=O)c(C)n1-c1ccc(Cl)c(C(=O)O)c1 | 9.8 | -4.3 | 66.1* | -4.7 | 4.2 | 137.1* | -11.2%
N#Cc1cccc(-c2ccc([C@@H]3[C@@H](CO)N4CCCCN(C(=O)Cc5ccccc5)C[C@@H]34)cc2)c1 | / | / | 0.8 | / | / | / | /
Cc1ccc(N2C(=O)NC(=O)/C(=C\C=C\c3ccco3)C2=O)cc1 | -1.6 | 14.1 | 9.1 | -3.3 | 3.3 | 76.2* | -5.7%
SMILES | FN deposit inh | NPR1 activator | CASP6 VEID inh | CaV13 ICDI inh | NPR2 activator | NSD2 HMT inh | Alpha artifact
COC(=O)[C@H]1[C@H](CO)[C@H]2Cn3c(ccc(C4=CCCCC4)c3=O)[C@@H]1N2CC1CC1 | / | / | 2.3 | / | / | / | /
O=C1CNC[C@H]2[C@@H](c3ccc(Br)cc3)[C@@H](CO)N12 | -6.7 | / | -0.4 | / | / | / | /
Cc1cccc(N=Nc2ccc(N(C)C)cc2)c1 | -0.4 | 12.3 | 1.9 | -6.7 | 0.2 | 50.8* | 8.41µM*
O=[N+]([O-])c1ccc(N(CCO)CCO)c2c1no[n+]2[O-] | 26.6 | 1.9 | -6.0 | -5.6 | -0.8 | 134.6* | -1.5%
Clc1ccccc1NC1=NCCCS1 | 5.4 | 1.1 | 4.3 | -2.0 | 2.6 | 0.1 | /
CCN1/C(=C/C=C/C2=[N+](CC)c3ccccc3C2(C)C)C(C)(C)c2ccccc21 | -61.2 | 18.8 | -30.2 | -0.7 | 42.7* | 55.0* | -10.8%
C/C=C/c1ccc(C2[C@@H]3CN(C(=O)CN(C)C)C[C@H]2N3)cc1 (some centres undefined) | 13.3 | / | -1.0 | / | / | / | /
Clc1ccccc1Nc1ncnc(-n2cccc2)n1 | / | 1.7 | / | -7.9 | -9.8 | 128.4* | -5.4%
CCNCCNc1ccc([N+](=O)[O-])c2cccnc12 | 4.2 | -6.0 | -3.8 | -15.8 | -6.1 | 100.5* | -4.4%
CN(C)C(=O)On1c(-c2ccccc2)nc2ccc(Cl)cc21 | / | 7.8 | / | / | -2.1 | 0.7 | /
CCCCNC(=O)c1c(N)n(CCCOC)c2nc3ccccc3nc12 | / | 17.7 | / | -3.3 | 5.4 | 106.0* | 11.1%
Nc1ccc(C2(c3ccc(N)cc3)CN3CCC2CC3)cc1 | / | -11.9 | / | -5.5 | -11.4 | 176.4* | -16.8%
COC(=O)[C@H]1N[C@H]2c3ccc(C4=CCCC4)c(=O)n3C[C@H]2[C@@H]1CO | / | / | -2.4 | / | / | / | /
COCC(=O)N1[C@@H]2Cn3c(ccc(C4=CCCC4)c3=O)[C@H]1[C@@H](C(=O)OC)[C@@H]2CO | / | / | -2.8 | / | / | / | /
O=C(O)[C@H]1[C@H](CO)[C@H]2Cn3c(ccc(-c4ccncc4)c3=O)[C@@H]1N2C(=O)C1CCCCC1 | 9.8 | / | -6.4 | / | / | / | /
CN(C)c1ccccc1 | -3.9 | -3.7 | -1.3 | -6.8 | 0.7 | -3.4 | /
O=C1NC(=O)C(Sc2ccccc2[N+](=O)[O-])C(=O)N1 | -12.9 | 3.6 | 37.7* | -3.0 | 4.0 | 85.4* | -4.2%
COCCN1C(=O)/C(=C/c2c(OC)cc(OC)cc2OC)C(=O)N(c2ccccc2)C1=O | -4.5 | 3.8 | -1.9 | -0.3 | 3.4 | 51.7* | -1.5%
COC(=O)[C@@H]1[C@@H](CO)[C@@H]2Cn3c(ccc(-c4cncnc4)c3=O)[C@H]1N2S(=O)(=O)c1ccccc1C | / | / | 2.6 | / | / | / | /
